Results on 23 compounds are retold here after ChEMBL document CHEMBL1134952, “Dual NK(1) antagonists--serotonin reuptake inhibitors as potential antidepressants. Part 2: SAR and activity of benzyloxyphenethyl piperazine derivatives” (Bioorg Med Chem Lett, 2002).

Structures are written as SMILES. Activity calls are given as the source filed them. The rule behind the calls is not given here.

Test [1] deals with Sodium-dependent serotonin transporter (Rattus norvegicus, UniProt P31652). The test can be described thus: Binding affinity against Serotonin transporter in rat cerebral cortex using [3H]paroxetine binding assay. Type of test: tissue-based. The method, boiled down: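 Rat cerebral cortex membranes, […] protein, incubated 120 min at 25 °C in 50 mM Tris–HCl pH 7.4 with 2 mM MgCl2 and 0.05 nM radioligand. Nonspecific binding taken as the residual binding with excess imipramine present.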
Sodium-dependent serotonin transporter, sequence (P31652 whole entry): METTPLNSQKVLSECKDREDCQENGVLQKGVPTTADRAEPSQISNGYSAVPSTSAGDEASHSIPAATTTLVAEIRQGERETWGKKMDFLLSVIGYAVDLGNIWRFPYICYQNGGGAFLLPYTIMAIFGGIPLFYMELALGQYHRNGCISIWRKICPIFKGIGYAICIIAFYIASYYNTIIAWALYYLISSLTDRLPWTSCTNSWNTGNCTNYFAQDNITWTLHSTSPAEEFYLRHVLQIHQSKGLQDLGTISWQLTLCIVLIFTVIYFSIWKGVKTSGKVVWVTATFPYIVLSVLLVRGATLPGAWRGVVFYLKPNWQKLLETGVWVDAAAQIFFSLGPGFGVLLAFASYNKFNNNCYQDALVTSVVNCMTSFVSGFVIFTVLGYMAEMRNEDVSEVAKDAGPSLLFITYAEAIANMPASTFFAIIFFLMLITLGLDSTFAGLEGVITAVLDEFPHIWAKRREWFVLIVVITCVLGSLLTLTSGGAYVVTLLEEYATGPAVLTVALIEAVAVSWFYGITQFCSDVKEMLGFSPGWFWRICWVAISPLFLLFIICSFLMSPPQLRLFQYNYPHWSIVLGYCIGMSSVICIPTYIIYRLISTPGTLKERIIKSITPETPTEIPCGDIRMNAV

Test [2] addresses T1, Substance-P receptor (Homo sapiens, UniProt P25103). Put plainly: Binding affinity against human Tachykinin receptor 1 expressed in CHO cells using [3H]-substance P as the radioligand. Type of test: cell-based.
Test [3] has as its target T1, Substance-P receptor. Put plainly: Binding affinity against human Tachykinin receptor 1 expressed in CHO cells using [3H]-substance P as the radioligand; less than 50% inhibition at 10e-5 M. Type of test: cell-based.
Test [4] concerns Gerbillinae. Put plainly: Dose required to decrease by 45% the duration of the foot-tapping, indicating efficacious central blockade of NK1 receptors. Type of test: functional.
Test [5] deals with Cavia porcellus. The test can be described thus: Oral dose required attenuate by 50% the duration of vocalizations in the isolation-induced guinea pig pup by vocalization test. Type of test: functional.
In test [6] the test system is Cavia porcellus. The test can be described thus: Oral dose required attenuate by 99% the duration of vocalizations in the isolation-induced guinea pig pup by vocalization test. Type of test: functional.
The test system of test [7] is Rattus norvegicus. The test can be described thus: Intraperitoneal dose required to increase extracellular 5-HT levels to 250% in the frontal cortex of freely moving rats by using intracerebral microdialysis. Type of test: functional.

T1 sequence (P25103 whole entry): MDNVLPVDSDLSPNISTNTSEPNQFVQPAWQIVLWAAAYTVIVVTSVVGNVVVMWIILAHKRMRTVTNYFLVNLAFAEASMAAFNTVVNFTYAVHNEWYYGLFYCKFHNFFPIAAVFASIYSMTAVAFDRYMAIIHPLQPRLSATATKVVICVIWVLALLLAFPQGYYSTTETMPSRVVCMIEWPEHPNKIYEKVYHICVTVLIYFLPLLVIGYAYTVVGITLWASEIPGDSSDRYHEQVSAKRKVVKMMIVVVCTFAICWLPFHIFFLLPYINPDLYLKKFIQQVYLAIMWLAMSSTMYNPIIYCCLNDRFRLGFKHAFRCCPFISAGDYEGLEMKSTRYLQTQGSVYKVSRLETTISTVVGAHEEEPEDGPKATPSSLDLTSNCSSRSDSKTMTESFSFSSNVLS

Take `FC(F)(F)c1cc(COCC(c2ccccc2Cl)N2CCNCC2)cc(C(F)(F)F)c1` (configuration not stated): the values for the IC50 in test [1] and in test [2] were 200 nM and 1.58 nM, respectively.
Consider `Cc1cc(C)cc(COCC(c2ccccc2)N2CCNCC2)c1` (configuration not stated), for which, in test [2], the IC50 is 25.1 nM.
Regarding `COc1c(Br)cc(Br)cc1COCC(c1ccccc1)N1CCNCC1` (configuration not stated), the values for the half-inhibitory concentration (IC50) in test [1] and in test [2] were 6.31 nM and 7.94 nM, respectively.
The like results for `Brc1cc(I)cc(COCC(c2ccccc2)N2CCNCC2)c1` (configuration not stated) were, in that order, 25.1 nM and 1.26 nM.
Taken in the same sequence, the figures for `FC(F)(F)c1cc(COCC(c2ccccc2)N2CCNCC2)cc(C(F)(F)F)c1` (configuration not stated) were 251 nM and 5.01 nM.
`CNCCC(Oc1ccc(C(F)(F)F)cc1)c1ccccc1` (configuration not stated): in test [3], the “Log IC50” value is “inactive”.
For the compound `Fc1ccccc1C(COCc1cc(C(F)(F)F)cc(C(F)(F)F)c1)N1CCNCC1` (configuration not stated), the IC50 was 200 nM in test [1] and 5.01 nM in test [2].
`Brc1cc(Br)cc(COC[C@H](c2ccccc2)N2CCNCC2)c1`: the Dose is 3.2e-05 M/kg in test [4], 1e-05 M/kg in test [5], 3.5e-05 M/kg in test [6] and 3.2e-05 M/kg in test [7]. Besides, the half-maximal inhibitory concentration (IC50) was 10 nM in test [1] and 3.16 nM in test [2].
As for `Clc1cc(Cl)cc(COC[C@@H](c2ccccc2)N2CCNCC2)c1`, the half-maximal inhibitory concentration (IC50) in test [1] was 12.6 nM; in test [2], 25.1 nM.
Taken in the same sequence, the figures for `Clc1cccc(COCC(c2ccccc2)N2CCNCC2)c1` (configuration not stated) were 7.94 nM and 398 nM.
Taken in the same sequence, the figures for `Fc1cccc(C(COCc2cc(C(F)(F)F)cc(C(F)(F)F)c2)N2CCNCC2)c1F` (configuration not stated) were 316 nM and 3.16 nM.
The like results for `COc1ccccc1C(COCc1cc(C(F)(F)F)cc(C(F)(F)F)c1)N1CCNCC1` (configuration not stated) were, in that order, 251 nM and 6.31 nM.
Regarding `COc1ccc(C(COCc2cc(C(F)(F)F)cc(C(F)(F)F)c2)N2CCNCC2)cc1` (configuration not stated), the IC50 is 100 nM in test [1] and 50.1 nM in test [2].
`Brc1cc(Br)cc(COC[C@@H](c2ccccc2)N2CCNCC2)c1`: the half-maximal inhibitory concentration (IC50) in test [1] is 31.6 nM; in test [2], 12.6 nM.
The like results for `Clc1cc(Cl)cc(COC[C@H](c2ccccc2)N2CCNCC2)c1` were, in that order, 2.51 nM and 3.16 nM.
Taken in the same sequence, the figures for `Fc1ccc(C(COCc2cc(C(F)(F)F)cc(C(F)(F)F)c2)N2CCNCC2)cc1` (configuration not stated) were 158 nM and 100 nM.
The like results for `FC(F)(F)c1cc(COCC(c2ccc(Cl)c(Cl)c2)N2CCNCC2)cc(C(F)(F)F)c1` (configuration not stated) were, in that order, 200 nM and 5.01 nM.
Consider `COc1cccc(C(COCc2cc(C(F)(F)F)cc(C(F)(F)F)c2)N2CCNCC2)c1` (configuration not stated), for which the IC50 in test [1] was 200 nM; in test [2] it was 1 nM.
The like results for `Fc1cc(F)cc(COCC(c2ccccc2)N2CCNCC2)c1` (configuration not stated) were, in that order, 0.794 nM and 200 nM.
For `CC(C)(C)c1cc(COCC(c2ccccc2)N2CCNCC2)cc(C(C)(C)C)c1` (configuration not stated), the IC50 in test [1] is 1000 nM.
For `Fc1cc(COCC(c2ccccc2)N2CCNCC2)cc(C(F)(F)F)c1` (configuration not stated), the concentration for half-maximal inhibition (IC50) was 15.8 nM in test [1] and 12.6 nM in test [2].
The like results for `CC(C)c1cccc(C(COCc2cc(C(F)(F)F)cc(C(F)(F)F)c2)N2CCNCC2)c1` (configuration not stated) were, in that order, 316 nM and 39.8 nM.
Taken in the same sequence, the figures for `FC(F)(F)c1cc(COCC(c2cccc(Cl)c2)N2CCNCC2)cc(C(F)(F)F)c1` (configuration not stated) were 251 nM and 1.58 nM.
